# Calls of active or inactive are those of the source. Cut-off read from the data, not from the text of the source, unless noted: active = inhibition above about 30%; inactive = the rest.
# Assays:
# [1] = Her2 expression decrease, cell viability multiplex – SKBR3 breast tumor cells, AlphaScreen, ATP viability, primary screen (AID 461;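 active = Her2 level under about 52% in both replicate screens, with viability over 70% of control, limit read from the data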;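 for Her2 level: lower value means less Her2 protein in the cells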;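 for viability: percent of carrier control wells set as 100% viability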); settings: SKBR3 Her2 protein level, 18-24 h, measured here: SKBR3 viability, ATP luminescence, at 10 µM
# [2] = biological target: Receptor tyrosine-protein kinase erbB-2 (Homo sapiens) (UniProt P04626); assay: as above; settings: 18-24 h, at 10 µM, stronger effect = lower value
# [3] = reduced viability of SK-BR-3 breast cancer cells – cell-based, 24 h, human, pilot screen (AID 572;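 active = viability at or below 10% of carrier control in both of two separate runs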;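 note: compound exposure lasted between 18 and 24 h rather than exactly 24 h; 100% = carrier-treated control wells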); settings: SK-BR-3 viability, CellTiter-Glo luminescence, at 10 µM, stronger effect = lower value
# [4] = HUVEC growth inhibition – cell-based, human, primary screen (AID 575;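 active = viability at or below 30% in both replicate assays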;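 note: 100% = median of untreated cell wells with 0.1% DMSO on each plate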); settings: HUVEC proliferation, CellTiter-Glo luminescence, 72 h; at 10 µM; stronger effect = lower value
# Summary of the method: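 Assay system: Primary human umbilical vein endothelial cells | Quantity: 1250 cells per well | Medium: Supplemented EBM, 2% fetal bovine serum | Detection: CellTiter-Glo luminescence measuring cellular ATP | Read-out: % viability vs DMSO wells | Plate: Collagen-coated 384-well format | Times: 72 h exposure, 37 °C, 5% CO2, 30 min RT equilibration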
# [5] = H69AR cell proliferation blockers – human, duplicate replicates, primary screen (AID 580;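 active = viability at or under a set limit in both replicates, limit being median viability minus 3 SD, cut at about 48% in these data, passing the limit was not always enough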;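 note: 100% = mean luminescence of untreated wells and 0% = no signal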); settings: H69AR lung tumor cells viability, ATP luminescence, 72 h; at 10 µM; stronger effect = lower value
# [6] = MRP1 drug-resistance reversers in H69AR cells – cell-based, doxorubicin co-treatment, pilot screen (AID 601;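 active = viability loss from added drug above about 55%, and viability with drug at most 40%, in both replicates, limit read from the data, passing the limit was not always enough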); settings: CellTiter-Glo, 72 h, at 10 µM; for differential viability (reversal): stronger effect = higher value
# [7] = yeast transport mutant growth inhibition pilot in 384-well plates, post-Golgi transport modulator project (AID 636; in the data active = inhibition above about 31%); settings: absorbance 615 nm, about 18 h, stronger effect = higher value
# [8] = growth suppression of yeast trafficking mutant, preliminary HTS, modulators of trafficking downstream of Golgi apparatus project, 1536-format plate, OD 615 nm (AID 637); settings: yeast transport mutant growth, absorbance 615 nm, 18 h; stronger effect = higher value
# [9] = H69AR cells + 2 uM doxorubicin, measured here: viability with 2 uM doxorubicin, stronger effect = lower value
# [10] = H69AR cells, compound alone cytotoxicity
# Sequence of Receptor tyrosine-protein kinase erbB-2 (Homo sapiens) (P04626 whole entry, looked up): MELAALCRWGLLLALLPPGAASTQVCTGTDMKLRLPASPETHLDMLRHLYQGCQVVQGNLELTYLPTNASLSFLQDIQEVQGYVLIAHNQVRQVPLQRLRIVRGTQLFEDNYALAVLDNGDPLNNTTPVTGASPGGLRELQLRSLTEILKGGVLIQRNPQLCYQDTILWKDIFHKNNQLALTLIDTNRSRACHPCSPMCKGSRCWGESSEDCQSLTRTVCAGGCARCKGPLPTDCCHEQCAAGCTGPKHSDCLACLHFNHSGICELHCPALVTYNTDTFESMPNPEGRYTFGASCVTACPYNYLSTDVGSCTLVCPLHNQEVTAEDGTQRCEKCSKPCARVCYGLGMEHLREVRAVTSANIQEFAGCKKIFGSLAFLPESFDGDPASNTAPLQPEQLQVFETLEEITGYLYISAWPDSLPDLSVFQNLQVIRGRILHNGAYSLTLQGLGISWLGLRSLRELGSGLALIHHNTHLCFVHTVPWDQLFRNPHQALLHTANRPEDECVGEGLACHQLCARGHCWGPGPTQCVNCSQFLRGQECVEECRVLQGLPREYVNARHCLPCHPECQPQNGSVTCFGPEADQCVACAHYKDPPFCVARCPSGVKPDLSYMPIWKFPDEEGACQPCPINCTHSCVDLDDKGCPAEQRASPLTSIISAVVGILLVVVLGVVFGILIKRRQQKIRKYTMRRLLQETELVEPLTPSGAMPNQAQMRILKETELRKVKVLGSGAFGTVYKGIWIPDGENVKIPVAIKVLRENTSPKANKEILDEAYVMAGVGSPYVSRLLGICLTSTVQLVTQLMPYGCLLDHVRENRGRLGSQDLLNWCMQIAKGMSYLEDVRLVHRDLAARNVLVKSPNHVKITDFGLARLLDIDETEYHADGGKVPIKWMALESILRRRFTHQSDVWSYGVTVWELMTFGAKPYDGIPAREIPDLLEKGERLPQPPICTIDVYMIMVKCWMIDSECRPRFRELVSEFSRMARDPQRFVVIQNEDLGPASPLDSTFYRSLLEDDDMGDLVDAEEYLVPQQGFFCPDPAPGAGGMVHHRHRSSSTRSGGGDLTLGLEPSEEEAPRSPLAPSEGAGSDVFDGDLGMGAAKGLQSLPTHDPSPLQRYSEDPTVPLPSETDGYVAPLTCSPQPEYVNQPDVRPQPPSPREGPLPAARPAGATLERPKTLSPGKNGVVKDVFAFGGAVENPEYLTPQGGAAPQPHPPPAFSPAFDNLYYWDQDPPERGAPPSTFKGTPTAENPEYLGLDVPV
Structure (SMILES),viability [1] [%],Her2 level [2],viability [3],viability [4],viability [5],differential viability (reversal) ([6]; H69AR cells + 2 uM doxorubicin),"viability [6, 9] [%]","viability [6, 10] [%]",inhibition [7],inhibition [8]
COc1ccc(-n2nc(C(=O)NCC(=O)NCC3CCCO3)c3ccccc3c2=O)cc1 (stereo not given),120,86.5% (inactive),120% (inactive),103% (inactive),85.5% (inactive),-6.73% (inactive),92.2,85.5,-0.78% (inactive),1.15% (inactive)
O=C(NCc1ccccn1)c1ccc2nc(-c3ccco3)c(-c3ccco3)nc2c1,101,90.5% (inactive),101% (inactive),111% (inactive),73.8% (inactive),-5.92% (inactive),79.8,73.8,-5.66% (inactive),2.13% (inactive)
N#Cc1cnn(Cc2ccc(Cl)cc2)c1N,92,97.5% (inactive),92% (inactive),92.7% (inactive),95.4% (inactive),10.4% (inactive),84.9,95.4,-7.03% (inactive),-7.21% (inactive)
CCOC(=O)C1(C(=O)OCC)C(c2ccccc2)CC(O)N1C(C)=O (stereo not given),116,95% (inactive),116% (inactive),89.1% (inactive),86.2% (inactive),6.16% (inactive),80,86.2,-6.18% (inactive),2.54% (inactive)
CCCCN(CCCNC(=O)C1CCN(S(=O)(=O)CC)CC1)c1ccccc1,87,89.5% (inactive),87% (inactive),97.3% (inactive),96.6% (inactive),-1.6% (inactive),98.2,96.6,-2.89% (inactive),-6.83% (inactive)
COc1ccc(CCn2c(N)c(C#N)c3nc4ccccc4nc32)cc1OC,64,82.5% (inactive),64% (inactive),94.3% (inactive),90.4% (inactive),0.84% (inactive),89.6,90.4,-1.45% (inactive),7.87% (inactive)
Fc1ccc(-c2nnc(CN3CCN(c4ncc(C(F)(F)F)cc4Cl)CC3)o2)cc1,104,87% (inactive),104% (inactive),63.4% (inactive),90.5% (inactive),-0.76% (inactive),91.3,90.5,-1.43% (inactive),3.61% (inactive)
CCCCC(CC)C(=O)Nc1ccccc1C#N (stereo not given),96,95% (inactive),96% (inactive),98.6% (inactive),89.1% (inactive),8.93% (inactive),80.1,89.1,-4.34% (inactive),4.29% (inactive)
CCCCc1nc2n[nH]c(N)c2c2c1CCCC2,138,96% (inactive),138% (inactive),59.9% (inactive),92.3% (inactive),6.68% (inactive),85.6,92.3,-5.47% (inactive),-0.82% (inactive)
Cc1nc(N2CCN(c3ncccn3)CC2)c2oc3ccccc3c2n1,85,106% (inactive),85% (inactive),83.9% (inactive),99.4% (inactive),-11.8% (inactive),111,99.4,-5.47% (inactive),-2.06% (inactive)
Cc1cc(C)cc(-n2ccnc2SCC(=O)Nc2ccc3c(c2)OCCO3)c1,119,93.5% (inactive),119% (inactive),90.7% (inactive),99.3% (inactive),8.09% (inactive),91.2,99.3,-6.05% (inactive),-0.91% (inactive)
N#C[C@@H]1[C@@H]2C(=O)N(c3ccc4c(c3)OCCO4)C(=O)[C@@H]2C2c3ccccc3C=CN21 (stereo not given in full),84.5,72% (inactive),84.5% (inactive),95.8% (inactive),92.8% (inactive),-0.82% (inactive),93.6,92.8,-0.53% (inactive),-5.48% (inactive)
CC(C)CCNC(=O)NC(=O)CSc1nnc(-c2ccccc2F)n1N,94,108% (inactive),94% (inactive),99.9% (inactive),98.1% (inactive),6.23% (inactive),91.9,98.1,8.03% (inactive),14.8% (inactive)
O=C(Nc1cccc2ncccc12)c1ccc2c(c1)OCCO2,84,104% (inactive),84% (inactive),100% (inactive),104% (inactive),11.7% (inactive),92.1,104,-1.17% (inactive),-3% (inactive)
CC(C)(C)N=C1NC(=NC(C)(C)C)c2ccccc21,77,86% (inactive),77% (inactive),86% (inactive),69.3% (inactive),-11.5% (inactive),80.8,69.3,0.92% (inactive),-7.64% (inactive)
O=C(COc1ccccc1)Nc1ccccc1N1CCN(c2ccccc2)CC1,80,86% (inactive),80% (inactive),96% (inactive),84.2% (inactive),1.58% (inactive),82.6,84.2,-4.27% (inactive),2.62% (inactive)
CCOC(=O)c1cc(-c2nnc(-c3ccc(Oc4ccccc4)cc3)o2)c(C)nc1C,85,88% (inactive),85% (inactive),80.5% (inactive),102% (inactive),16.7% (inactive),85.7,102,-1.6% (inactive),-0.16% (inactive)
Cc1cc2ccccc2n1CCNC(=O)c1ccc(S(=O)(=O)N2CCOCC2)cc1,95.5,90% (inactive),95.5% (inactive),85% (inactive),93% (inactive),-4.87% (inactive),97.8,93,-7.57% (inactive),1.75% (inactive)
CCOC(=O)c1ccc(NS(=O)C23CC4CC(CC(C4)C2)C3)cc1 (stereo not given),95.5,82% (inactive),95.5% (inactive),74% (inactive),87.6% (inactive),-4.57% (inactive),92.2,87.6,-7.57% (inactive),3.28% (inactive)
CCOP(=O)(c1ccc(N(C)C)cc1)C(O)c1c(Cl)cccc1Cl (stereo not given),83,87.5% (inactive),83% (inactive),97.4% (inactive),90.1% (inactive),0.49% (inactive),89.6,90.1,-1.6% (inactive),-2.58% (inactive)
CS(=O)(=O)N(CC(=O)Nc1cccc(F)c1)Cc1ccccc1,78.5,87.5% (inactive),78.5% (inactive),87.5% (inactive),103% (inactive),13.1% (inactive),90,103,-3.78% (inactive),2.3% (inactive)
Cc1cccc(NC(=O)c2cnc3sccn3c2=O)n1,99,98.5% (inactive),99% (inactive),95.8% (inactive),100% (inactive),8.25% (inactive),92.2,100,0.13% (inactive),2.83% (inactive)
Cc1cc(C)c2oc(=O)cc(CN3CCOCC3)c2c1,102,97% (inactive),102% (inactive),87.3% (inactive),91.4% (inactive),3.58% (inactive),87.9,91.4,-6.93% (inactive),2.26% (inactive)
Cc1nn(-c2ccccc2)c2c1C(=O)NC(=O)C(C)(C)C2,96.5,88.5% (inactive),96.5% (inactive),105% (inactive),97.3% (inactive),16.2% (inactive),81.1,97.3,-4.08% (inactive),-1.27% (inactive)
COc1ccc(-c2noc(-c3ccccc3C(=O)Nc3cccnc3)n2)cc1,109,98.5% (inactive),109% (inactive),106% (inactive),86.5% (inactive),13.2% (inactive),73.3,86.5,-1.17% (inactive),0.79% (inactive)
CC(C)COc1ccc(C(=O)OCCN2CCOCC2)cc1,98.5,101% (inactive),98.5% (inactive),118% (inactive),98.2% (inactive),2.9% (inactive),95.3,98.2,-2.86% (inactive),-3.65% (inactive)
O=C(CC(CC(=O)c1ccccc1)C(=O)O)c1ccccc1,89,101% (inactive),89% (inactive),107% (inactive),102% (inactive),5.54% (inactive),96.5,102,3.6% (inactive),-6.77% (inactive)
Nc1c(N2CCCCC2)c(=O)[nH]c(=O)n1-c1ccccc1,105,139% (inactive),105% (inactive),102% (inactive),109% (inactive),13.9% (inactive),95.3,109,-2.86% (inactive),-4.33% (inactive)
Cc1nc(C)c2c(c1C(F)(F)F)-c1ccccc1C2(F)F,98,98% (inactive),98% (inactive),102% (inactive),105% (inactive),16.4% (inactive),88.9,105,-4.4% (inactive),-5.08% (inactive)
